# Source: publication PMC9291822 (British Journal of Clinical Pharmacology, 2021)
# Where two headings read alike, the source gives them in different places.
# Key:
# [1] = format: in vivo, human; conditions: for AUCinf of metabolite, GM / AUCinf of metabolite, mean (SD) / AUClast of metabolite, GM / AUClast of metabolite, mean (SD) / Cmax of metabolite, GM / Cmax of metabolite, mean (SD) / Metabolite ratio of AUCinf, GM / Metabolite ratio of AUCinf, mean (SD) / Metabolite ratio of AUClast, GM / Metabolite ratio of AUClast, mean (SD) / Tmax of metabolite, median (range) / t½ of metabolite, GM / t½ of metabolite, mean (SD): after capmatinib single oral dose 200 mg
# Outline: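 Adults aged 18–75 with hepatic impairment (Child–Pugh A/B/C, also reclassified by NCI Organ Dysfunction Working Group criteria) or normal function, matched on age, weight and sex. Overnight fast (≥10 h), single oral 200 mg (2 × 100 mg tablets), fasting ≥4 h post-dose. Plasma sampled predose to 72 h; parent and metabolite measured by validated LC-MS/MS (LLOQ ~1.00 ng/mL). Noncompartmental analysis; GM ratios vs normal with 90% CIs.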
# [2] = multiple dosing of capmatinib; cited from earlier work
# [3] = mild (n = 6), listed as M16 (CMN288)
# [4] = moderate (n = 8), listed as M16 (CMN288)
# [5] = normal (n = 9), listed as M16 (CMN288)
# [6] = severe (n = 6), listed as M16 (CMN288)
smiles,measurement,setting,value
CNC(=O)c1ccc(-c2nn3c(Cc4ccc5ncccc5c4)cnc3[nH]c2=O)cc1F [CMN288],"AUCinf of metabolite, GM",[1]; mild (n = 6),2190 ng·h/mL
same,"AUCinf of metabolite, mean (SD)",[1]; mild (n = 6),2300 (691) ng × h/mL
same,"AUClast of metabolite, GM",[1]; mild (n = 6),2150 ng·h/mL
same,"AUClast of metabolite, mean (SD)",[1]; mild (n = 6),2250 (677) ng × h/mL
same,"Cmax of metabolite, GM",[1]; mild (n = 6),423 ng/mL
same,"Cmax of metabolite, mean (SD)",[1]; mild (n = 6),492 (272) ng/mL
same,"Metabolite ratio of AUCinf, GM",[1]; mild (n = 6),0.440 (23.8) fold
same,"Metabolite ratio of AUCinf, mean (SD)",[1]; mild (n = 6),0.450 (0.0988) fold
same,"Metabolite ratio of AUClast, GM",[1]; mild (n = 6),0.437 (24.1) fold
same,"Metabolite ratio of AUClast, mean (SD)",[1]; mild (n = 6),0.447 (0.100) fold
same,"Tmax of metabolite, median (range)",[1]; mild (n = 6),1.00 (1.00–2.00) h
same,"t½ of metabolite, GM",[1]; mild (n = 6),6.84 h
same,"t½ of metabolite, mean (SD)",[1]; mild (n = 6),7.86 (5.49) h
same,"Metabolite ratio of AUCinf, GM",[1]; [3],0.440 fold
same,"Metabolite ratio of AUClast, GM",[1]; [3],0.437 fold
same,"AUCinf of metabolite, GM",[1]; moderate (n = 8),3400 ng·h/mL
same,"AUCinf of metabolite, mean (SD)",[1]; moderate (n = 8),3850 (2490) ng × h/mL
same,"AUClast of metabolite, GM",[1]; moderate (n = 8),3370 ng·h/mL
same,"AUClast of metabolite, mean (SD)",[1]; moderate (n = 8),3830 (2490) ng × h/mL
same,"Cmax of metabolite, GM",[1]; moderate (n = 8),587 ng/mL
same,"Cmax of metabolite, mean (SD)",[1]; moderate (n = 8),738 (645) ng/mL
same,"Metabolite ratio of AUCinf, GM",[1]; moderate (n = 8),0.573 (67.7) fold
same,"Metabolite ratio of AUCinf, mean (SD)",[1]; moderate (n = 8),0.680 (0.443) fold
same,"Metabolite ratio of AUClast, GM",[1]; moderate (n = 8),0.573 (68.0) fold
same,"Metabolite ratio of AUClast, mean (SD)",[1]; moderate (n = 8),0.680 (0.445) fold
same,"Tmax of metabolite, median (range)",[1]; moderate (n = 8),1.00 (1.00–3.00) h
same,"t½ of metabolite, GM",[1]; moderate (n = 8),6.42 h
same,"t½ of metabolite, mean (SD)",[1]; moderate (n = 8),7.32 (5.16) h
same,"Metabolite ratio of AUCinf, GM",[1]; [4],0.573 fold
same,"Metabolite ratio of AUClast, GM",[1]; [4],0.573 fold
same,"AUCinf of metabolite, GM",[1]; normal (n = 9),4560 ng·h/mL
same,"AUCinf of metabolite, mean (SD)",[1]; normal (n = 9),4820 (1880) ng × h/mL
same,"AUClast of metabolite, GM",[1]; normal (n = 9),4520 ng·h/mL
same,"AUClast of metabolite, mean (SD)",[1]; normal (n = 9),4780 (1880) ng × h/mL
same,"Cmax of metabolite, GM",[1]; normal (n = 9),1010 ng/mL
same,"Cmax of metabolite, mean (SD)",[1]; normal (n = 9),1050 (328) ng/mL
same,"Metabolite ratio of AUCinf, GM",[1]; normal (n = 9),0.704 (24.1) fold
same,"Metabolite ratio of AUCinf, mean (SD)",[1]; normal (n = 9),0.722 (0.181) fold
same,"Metabolite ratio of AUClast, GM",[1]; normal (n = 9),0.702 (24.0) fold
same,"Metabolite ratio of AUClast, mean (SD)",[1]; normal (n = 9),0.720 (0.180) fold
same,"Tmax of metabolite, median (range)",[1]; normal (n = 9),1.50 (1.00–2.00) h
same,"t½ of metabolite, GM",[1]; normal (n = 9),9.96 h
same,"t½ of metabolite, mean (SD)",[1]; normal (n = 9),11.4 (6.92) h
same,"Metabolite ratio of AUCinf, GM",[1]; [5],0.704 fold
same,"Metabolite ratio of AUClast, GM",[1]; [5],0.702 fold
same,"AUCinf of metabolite, GM",[1]; severe (n = 6),2130 ng·h/mL
same,"AUCinf of metabolite, mean (SD)",[1]; severe (n = 6),2350 (1200) ng × h/mL
same,"AUClast of metabolite, GM",[1]; severe (n = 6),2110 ng·h/mL
same,"AUClast of metabolite, mean (SD)",[1]; severe (n = 6),2330 (1210) ng × h/mL
same,"Cmax of metabolite, GM",[1]; severe (n = 6),262 ng/mL
same,"Cmax of metabolite, mean (SD)",[1]; severe (n = 6),287 (130) ng/mL
same,"Metabolite ratio of AUCinf, GM",[1]; severe (n = 6),0.266 (32.2) fold
same,"Metabolite ratio of AUCinf, mean (SD)",[1]; severe (n = 6),0.276 (0.0802) fold
same,"Metabolite ratio of AUClast, GM",[1]; severe (n = 6),0.264 (32.2) fold
same,"Metabolite ratio of AUClast, mean (SD)",[1]; severe (n = 6),0.274 (0.0795) fold
same,"Tmax of metabolite, median (range)",[1]; severe (n = 6),3.00 (1.50–6.00) h
same,"t½ of metabolite, GM",[1]; severe (n = 6),5.87 h
same,"t½ of metabolite, mean (SD)",[1]; severe (n = 6),5.93 (0.907) h
same,"Metabolite ratio of AUCinf, GM",[1]; [6],0.266 fold
same,"Metabolite ratio of AUClast, GM",[1]; [6],0.264 fold
same,decrease in metabolite GM AUCinf vs. normal group,[1]; mild group,52.0%
same,decrease in metabolite GM AUClast vs. normal group,[1]; mild group,52.4%
same,decrease in metabolite GM Cmax vs. normal group,[1]; mild group,58.1%
same,decrease in metabolite GM t1/2 vs. normal group,[1]; mild group,31.3%
same,decrease in metabolite GM AUCinf vs. normal group,[1]; moderate group,25.4%
same,decrease in metabolite GM AUClast vs. normal group,[1]; moderate group,25.4%
same,decrease in metabolite GM Cmax vs. normal group,[1]; moderate group,41.9%
same,decrease in metabolite GM t1/2 vs. normal group,[1]; moderate group,35.5%
same,decrease in metabolite GM AUCinf vs. normal group,[1]; severe group,53.3%
same,decrease in metabolite GM AUClast vs. normal group,[1]; severe group,53.3%
same,decrease in metabolite GM Cmax vs. normal group,[1]; severe group,74.1%
same,decrease in metabolite GM t1/2 vs. normal group,[1]; severe group,41.1%
same,decrease in metabolite GM AUCinf and AUClast vs. normal hepatic function,[1]; the 3 hepatic impairment groups,25–53%
same,accumulation of metabolite after multiple dosing,[2],does not accumulate
